Screening data from PubChem.
The entries come from a sample that favours hits as a whole.
CHOP inhibitor = blocks CHOP induction under ER stress | hit rate 3.8% among 220,000 | CHO-K1 CHOP-promoter luciferase, tunicamycin-induced, 15-18 h | inhibition, % at 10 µM;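 active = compounds that reduced the stress-induced luciferase reporter signal by more than about 70% of percent inhibition, limit read from the data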;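 note: 0% = tunicamycin plus vehicle and 100% = wells without tunicamycin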
CHOP UPR activ = activators of apoptotic arm of unfolded protein response (CHOP); CHO-CHOP luciferase reporter, UPR activation, luminescence; percent of tunicamycin response over DMSO baseline; activation, % at 10 µM; hit rate 0.34% among 330,000;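 active = at 10 µM dose, activation of 40% or more, normalized to positive control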;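 note: 100% = tunicamycin at 10 µg/mL and 0% = DMSO alone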
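Dosing – one dose, 10 µM in 0.5% DMSO · System – CHO-CHOP cells, stable luciferase reporter of PERK-eIF2a-CHOP signalling · Input – 500 cells/well · Control set – tunicamycin 10 µg/mL final as positive, DMSO-only wells as negative · Timing – 6 h compound treatment, 37 °C · Measure – % activation vs tunicamycin · Technique – luminescence read with Steady-Glo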
FXN GAA850 act = frataxin GAA850 promoter activation. hit rate 0.56% among 360,000. HEK293 lucGAA850 FXN promoter luciferase reporter, 24 h; percent of 10 µM SAHA response. AID 540364. activation, % at 6 µM;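 active = activation above the average of all compounds screened plus 3 SD, cutoff fixed separately per campaign, cut at about 7.5% in these data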;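 note: 0% = DMSO wells and 100% = 10 µM SAHA wells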
UPR XBP1 act = activators of adaptive arm of unfolded protein response (XBP1); hit rate 0.33% among 330,000; activation, % at 20 µM; CHO-XBP1 luciferase reporter, IRE1-XBP1 UPR activation, luminescence; percent of tunicamycin response, DMSO as zero;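 active = versus positive control, 20 µM dose yields 30% or more activation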;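 note: 100% = tunicamycin at 10 µg/mL and 0% = DMSO only wells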
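Material – CHO cell line with stable XBP1 luciferase reporter · Buffer or medium – F12 plus 10% FBS · Compound – single point, 20 µM final compound, 1% DMSO · Schedule – 16-18 h cell attachment at 37 °C, then 6 h compound exposure · Signal – Steady-Glo luminescence read · Benchmarks – high control tunicamycin 10 µg/mL final, low control DMSO vehicle only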
GAA30 counter = counter-screen for GAA850 frataxin promoter activators: GAA30 promoter activation; activation, % at 6 µM; AID 588350; HEK293 lucGAA30 FXN promoter luciferase, 24 h; DMSO = 0%, 5 µM ipriflavone = 100%; hit rate 66% among 1,900; shares compounds with FXN GAA850 act;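 active = mean activation above the mean of solvent-only control wells plus 3 SD, cut at about 22% in these data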;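 note: counterscreen of GAA850 promoter hits where activity marks nonselective or luminescence artifacts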
GAA850 confirm = GAA850 FXN promoter activation confirmation. shares compounds with FXN GAA850 act. HEK293 lucGAA850 FXN promoter luciferase reporter, 24 h; 100% = activation by SAHA. activation, % at 6 µM. hit rate 86% among 1,900;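 active = mean activation above a set limit taken from the primary screen, cut at about 8% in these data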;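 note: 0% = DMSO wells and 100% = 10 µM SAHA wells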
Active calls of the source: *; x = no result shown; ! = a repeat was not active.

SMILES	CHOP inhibitor	CHOP UPR activ	FXN GAA850 act	UPR XBP1 act	GAA30 counter	GAA850 confirm
CCCCOc1ccc(C2=NNC(=O)CC2)cc1	14.5	0.5	10.4*	3.9	42.3*	14.8*
CCCc1nc2ccccc2c2nc(N)nn12	34.3	1.4	8.5*	3.8	15.6	7.3
O=C(Nc1ccc2ccccc2n1)Nc1ccccc1F	x	1.2	3.5	2.5	x	x
COc1ccc(OC)c(NC(=O)Nc2nc(C(N)c3ccccc3Cl)cs2)c1 (configuration not stated)	x	x	-0.5	x	x	x
O=C(NCCCN1CCOCC1)c1cc(-c2ccccc2)on1	12.4	1.2	17.0*	4.3	100.8*	55.6*
COc1ccccc1/C=C/C(=O)c1ccccc1	1.2	x	7.6*	x	87.0*	33.0*
OC(c1ccccc1)c1nc(-c2cncnc2)cs1 (configuration not stated)	x	x	1.7	x	x	x
Cc1ccc(OCc2ccc([N+](=O)[O-])cc2)c([N+](=O)[O-])n1	x	4.7	8.4*	-0.5	117.5*	34.2*
CCCCNC(=O)C1(C)CCCCN1C(=O)c1cc(C#N)cs1 (configuration not stated)	x	x	0.1	x	x	x
Cc1ccc(CNC(=O)CN2NS(=O)(=O)c3ccccc3C2=O)cc1	x	x	-0.3	x	x	x
CC(=O)Nc1ccc(/C=N/Nc2nc3ccccc3s2)cc1	4.7	x	8.7*	x	122.8*	35.9*
CCCC(C)(C)C(=O)N1CCC1(C)C(=O)Nc1ccc2c(c1)OCCO2 (configuration not stated)	x	x	-1.4	x	x	x
O=C(Nc1ccc(Cl)cc1)c1ccc2c(=O)n3c(nc2c1)CCCCC3	x	3.5	18.0*	-0.3	62.8*	24.8*
CC1=CC(=O)N(c2cccc3c(N4C(=O)C=C(C)C4=O)cccc23)C1=O	x	x	9.2*	x	14.8	25.8*
Cc1cc2nc(-c3ccc(NC(=O)C(C)C)cc3)oc2cc1C	4.5	5.9	8.5*	-2.3	101.8*	37.2*
CC(=O)Nc1cccc(NC(=O)CSc2ncc(C(=O)Nc3ccccc3)c(=O)n2C)c1	x	202.5*	9.7*	-5.2	21.1	14.5*
CCCCNC(=O)c1cc(-c2ccc(F)cc2)on1	-18.0	3.1	31.5*	3.5	166.5*	79.4*
Nc1n[nH]c(N)c1N=Nc1ccc(Cl)cc1	12.2	4.4	8.7*	-0.1	71.0*	14.7*
COc1cc2nc(Cl)nc(N3CCCCC3)c2cc1OC	3.9	-1.7	1.8	4.0	x	x
CCc1nc2ccc(C(=O)NCCCn3ccnc3)cn2c1N(CC)CCOC	x	x	-1.7	x	x	x
CCOc1c(Cl)cc(C(=O)NCCN2CCCCC2)cc1Cl	49.1	0.7	12.6*	-0.7	8.8	5.6
CCN(C[C@H]1N[C@@](C)(C(=O)OC)[C@H]2C(=O)N(Cc3ccccc3)C(=O)[C@@H]12)C(=O)Nc1ccc(Cl)cc1	x	-1.6	14.2*	0.7	36.9*	14.7*
Fc1ccc(-n2cc(-c3ccccc3)c3c(NN4CCOCC4)ncnc32)cc1	9.2	-0.9	5.0	-2.7	x	x
COc1cc(/C=C/C(=O)O)ccc1O	x	-0.4	16.1*	-1.1	3.2	7.1
Cn1c2ccccc2c(=O)c2ccc(C#CC3(N)CCCCC3)cc21	x	2.1	10.5*	0.5	48.9*	45.7*
SMILES	CHOP inhibitor	CHOP UPR activ	FXN GAA850 act	UPR XBP1 act	GAA30 counter	GAA850 confirm
CN(CC(O)COc1ccc(OCC(O)CN(C)C2CCCCC2)cc1)C1CCCCC1 (configuration not stated)	21.8	1.0	-0.1	1.6	x	x
Cc1cc(NC(=O)c2coc(=O)c(Br)c2)ccc1C(C)C	10.3	30.9	8.4*	-7.5	89.0*	49.9*
CCc1nc2ccc(C(=O)NCCN3CCNC3=O)cn2c1N(CC)Cc1cccc(Br)c1	x	x	15.1*	x	15.1	7.2
NC(=O)CC(NC(=O)Cc1cccc2ccccc12)c1ccc(NCc2ccccn2)c([N+](=O)[O-])c1 (configuration not stated)	17.9	5.0	-2.8	-0.4	x	x
Cc1ccc(-c2csc(C(O)c3cccc(Cl)c3)n2)cc1C (configuration not stated)	x	x	-0.2	x	x	x
CCc1ccc(C(=O)NC(CC(C)C)C(=O)O)cc1 (configuration not stated)	-10.8	2.1	20.4*	-3.3	20.5	6.2
CCc1nc2c(OCc3ccc(OC(F)F)cc3)cccn2c1N(C)C(=O)c1cccs1	x	x	-0.6	x	x	x
CCOC(=O)c1ccc(NC(=O)c2nc(S(=O)(=O)Cc3ccccc3)ncc2Cl)cc1	x	-9.3	15.7*	-9.2	-39.8	-26.6
Cc1ccccc1-c1cc2nc(NCc3ccc(N(C)C)cc3)n(C)c(=O)c2s1	x	x	1.0	x	x	x
CC(C)c1ccc(CC(=O)N2CCC2(C)C(=O)NS(=O)(=O)c2ccc(Cl)s2)cc1 (configuration not stated)	x	x	1.0	x	x	x
COc1cc2c(cc1OC)-c1nnc(-c3cccs3)n1C(C)(C)C2	x	-0.5	13.3*	-2.5	7.6	8.2*
c1ccc(-c2cc3nccc(-c4ccccn4)n3n2)cc1	-11.1	4.1	8.0*	4.5	106.0*	28.7*
COc1ccc(C(C)(NC(C)=O)c2nc(-c3cnc4ccccc4c3)cs2)cc1 (configuration not stated)	x	x	1.1	x	x	x
CNC(=O)C[C@H]1C(=O)N(Cc2ccccc2)C[C@@H]1C	x	x	1.0	x	x	x
COc1ccc(NC(=O)C2(C)Cc3c(-c4cccc(C(F)(F)F)c4)ccnc3O2)cc1OC (configuration not stated)	x	x	-1.5	x	x	x
CC(=O)NCCCNC(=S)NCCCN(Cc1ccc(Cl)cc1)c1ccc(Br)cn1	x	x	-2.1	x	x	x
CCCn1cnc2c(SCc3ccc(Cl)cc3)nc(N)nc21	x	x	9.8*	x	45.3*	25.3*
CC(=O)Nc1ccc(/C=N/N2CCCCC2)cc1	-37.1	4.0	7.6*	-3.4	86.5*	29.3*
CC(Nc1cc(N2CCOCC2)ccc1[N+](=O)[O-])c1ccccc1 (configuration not stated)	72.8*	-1.5	8.8*	1.8	33.8*	15.2*
NS(=O)(=O)c1ccc(N2N=C(c3ccccc3)CC2c2cccc(Br)c2)cc1 (configuration not stated)	x	3.2	-0.2	2.7	x	x
COc1cccc(OCCNc2cc(N3CCOCC3)ccc2[N+](=O)[O-])c1	8.6	2.0	10.0*	6.0	67.5*	30.7*
CCCCNC(=O)C(=O)Nc1ccc2c(c1)N(S(=O)(=O)c1cccs1)CCC2	x	x	-2.0	x	x	x
Cc1ccc(-c2csc(C(O)c3ccccc3)n2)cc1C (configuration not stated)	x	x	-1.1	x	x	x
COc1ccc(-c2ccc3c(c2)S(=O)(=O)c2cccc(C(=O)NC4CCCC4)c2C3=O)cc1OC	x	0.3	-0.3	-1.9	x	x
Cc1ccc2nc(/C(C#N)=C\c3cc(O)ccc3[N+](=O)[O-])[nH]c2c1	-16.2	3.1	2.3	-2.4	x	x
O=C(Cc1ccccc1)Nc1ccc(NC(=O)c2ccco2)cc1	x	3.3	7.9*	-1.2	48.0*	21.7*
